Screens from PubChem BioAssay.
This excerpt belongs to a sample that is enriched for hits.
UPR CHOP act – apoptotic UPR (CHOP) activation; CHO-CHOP luciferase reporter, luminescence; percent of tunicamycin response over DMSO baseline; activation, % at 10 µM; 330,000 tested, 0.34% active;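 active = at 10 µM dose, activation of 40% or more, normalized to positive control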;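 note: 100% = tunicamycin at 10 µg/mL and 0% = DMSO alone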
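Test system: CHO-CHOP cells, stable luciferase reporter of PERK-eIF2a-CHOP signalling | Quantity: 500 CHO-CHOP cells per well | Buffer or medium: F12 plus 10% serum | Compound dosing: 10 µM single point, 0.5% DMSO | Schedule: 6 h compound treatment, 37 °C | Signal: Luciferase luminescence | Control set: Tunicamycin high control, DMSO low control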
CHOP inhibitor – inhibitors of CHOP induction in ER stress response | AID 2732 | inhibition, % at 10 µM | CHO-K1 CHOP-promoter luciferase, tunicamycin-induced, 15-18 h | 220,000 tested, 3.8% active;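 active = compounds that reduced the stress-induced luciferase reporter signal by more than about 70% of percent inhibition, limit read from the data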;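 note: 0% = tunicamycin plus vehicle and 100% = wells without tunicamycin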
H9c2 protect – myocardial damage modulation in H9c2 cells. H9c2 cardiomyocytes, H2O2 injury protection, ATPLite, 2 h. protection from H2O2 cell death, % at 20 µM. 360,000 tested, 0.63% active. AID 588492;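 active = compounds giving at least 50% protection of heart cells from peroxide-induced death in the single-dose screen, raw or plate-pattern-corrected value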;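 note: 0% = DMSO wells with peroxide and 100% = DMSO wells without peroxide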
UPR XBP1 act – activators of adaptive arm of unfolded protein response (XBP1) | CHO-XBP1 luciferase reporter, IRE1-XBP1 UPR activation, luminescence; percent of tunicamycin response, DMSO as zero | activation, % at 20 µM | 330,000 tested, 0.33% active;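 active = versus positive control, 20 µM dose yields 30% or more activation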;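 note: 100% = tunicamycin at 10 µg/mL and 0% = DMSO only wells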
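Test system: CHO-XBP1 luciferase reporter cells | Buffer or medium: Serum-containing F12 medium, 10% FBS | Schedule: 6 h compound exposure at 37 °C, 5% CO2 | Detection: Steady-Glo luciferase glow luminescence, 10 min after reagent addition | Read-out basis: Activation, % of tunicamycin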
hiPSC survival – increases survival of single human iPS cells | hiPSC single-cell survival, ATPlite luminescence; 100% = ROCK inhibitor wells, 0% = DMSO | survival enhancement, % at 20 µM | 360,000 tested, 0.044% active | AID 602274; in the data active = survival enhancement above about 18%;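 note: cells exposed to compounds for 16 hours before the ATP read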
Starred values were filed as active, the others as inactive; . = not tested or not shown.

SMILES	UPR CHOP act	CHOP inhibitor	H9c2 protect	UPR XBP1 act	hiPSC survival
COc1ccccc1Sc1nc(-c2ccccn2)ncc1OC	1	29	-6	3	23*
COc1ccc(N=Cc2sc(O)c3ccccc23)cc1	2	52	51*	5	-2
Cc1cccc(NC(=O)c2ncn3c2C(=O)N[C@H](C)C3)c1	.	.	-2	.	3
COc1cc(-n2c(=O)c3ccccc3n(Cc3cc(=O)n4ccccc4n3)c2=O)cc(OC)c1OC	7	-14	57*	0	0
O=C(NCc1ccccn1)C(=O)Nc1nc(C23CC4CC(CC(C4)C2)C3)cs1	1	71*	-2	8	0
CC(C)CC(=O)CN1C(=O)C2(OCCO2)c2ccccc21	-2	75*	2	-1	-1
N#Cc1c(NC(=O)CSc2nnc(-c3ccccc3)o2)sc2c1CCCC2	1	39	-2	13	1
CC(C)(C)OC(=O)CC1(C#N)c2ccccc2C(Br)=CN1C(=O)c1ccccc1 (stereo not given)	-1	.	-12	-5	-1
O=c1c2c3nc4ccccc4nc3n(-c3ccc4c(c3)OCCO4)c2ncn1C1CCCC1	77*	.	-20	10	0
CC(C)c1ccc(C(=O)CN2C(=O)NC3(CCc4ccccc43)C2=O)cc1 (stereo not given)	2	.	-5	6	-2
Cc1ccc(-n2nc(C)c3c(C)c(CCC(=O)NCc4ccccc4)c(C)nc32)cc1	-2	70*	-4	0	-1
COCCN(CCOC)Cc1cc(=O)oc2ccc3ccccc3c12	.	.	4	.	4
Clc1ccc(CSc2nnc(CNc3cccc(Cl)c3)o2)cc1	-3	93*	-21	-1	0
Cc1ccc(-c2cc(-c3ccc(F)cc3)c(C#N)c(N)n2)o1	0	-22	-10	0	0
O=C(Nc1nc(-c2ccccc2)cs1)NC1CCCCC1	4	93*	-4	3	0
CC1(C(=O)NS(=O)(=O)C2CC2)CCCN(C(=O)COCc2ccccc2)C1 (stereo not given)	.	.	5	.	1
Cc1cccc(CN2[C@H](COCc3ccccc3)C=CS2(=O)=O)c1	.	.	1	.	2
CN1/C(=C\C(=O)Nc2ccc(Br)cc2)C(C)(C)c2ccccc21	3	82*	-7	1	-2
COc1ccc(CNC(=O)Cn2nc(C(F)(F)F)c3c2CCC3)cc1	-1	-4	-5	0	5
COC(=O)c1ccc(NC(=S)N2CCN(Cc3ccccc3)CC2)cc1	-2	24	-6	3	-2
O=C(COc1ccccc1C(=O)N/N=C\c1ccc(O)c(O)c1)N/N=C/c1ccc(O)c(O)c1	-2	2	54*	2	1
CCCCOc1ccc(Br)cc1CSC(=N)N	.	76*	-33	.	-4
O=C(CCCSc1nc2sc3c(c2c(=O)[nH]1)CCC3)NCCCO	-1	18	58*	-1	-1
COc1cc(/C=N/N=C(N)N)ccc1OCc1ccc(Cl)cc1	0	78*	-23	12	-4
O=C(COC(=O)C12CC3CC(CC(C3)C1)C2)NC12CC3CC(CC(C3)C1)C2	-1	76*	-5	2	-2
SMILES	UPR CHOP act	CHOP inhibitor	H9c2 protect	UPR XBP1 act	hiPSC survival
COc1ccc(N=Cc2cc3c(cc2O)OC(N)=C(C#N)C3c2ccccc2)cc1 (stereo not given)	3	80*	48	-1	-1
O=C(c1ccc(CNc2c(NC3CCCCC3)c(=O)c2=O)cc1)N1CCc2ccccc21	.	73*	8	.	1
Cc1cc(C)c2c(=O)n(CC(=O)N3CCC(Cc4ccccc4)CC3)sc2n1	41*	107*	.	-3	.
O=C1NC(O)=NC1(c1ccccc1)c1ccccc1	.	-21	.	.	.
Cc1ccc2cc3cc(C(=O)N4CCN(Cc5ccccc5)CC4)sc3nc2c1	1	74*	-5	-2	0
COc1ccc2nc(C)cc(SCC(=O)N/N=C/c3ccco3)c2c1	0	.	-3	0	2
COc1cc(N/N=C(\C)c2ccc(N)cc2)nc(-c2ccccc2)n1	2	81*	6	-2	1
CCC(C)[C@H](NC(=O)[C@H](Cc1ccccc1)n1c(=O)[nH]c2ccccc2c1=O)C(=O)NCC1CCC(C(=O)O)CC1 (stereo not given in full)	-2	.	-2	-2	1
Cc1ccc(-c2nn3c(-c4ccco4)nnc3c3ccccc23)cc1S(=O)(=O)NCC1CCCO1 (stereo not given)	4	4	55*	11	-1
O=C(O)c1cccc(-n2sc3ccccc3c2=O)c1	8	.	78*	-4	3
Cc1nnc(SCc2cc(=O)[nH]c(/N=C(\N)Nc3ccccc3Sc3ccccc3)n2)s1	0	22	-5	0	2
CCOC(=O)c1ccccc1NC(=O)C1COc2ccccc2O1 (stereo not given)	6	74*	-11	6	0
CC(C)(C)c1ccc(NC(=O)Cn2cnc3cc([N+](=O)[O-])ccc3c2=O)cc1	4	91*	6	-4	1
CC1(C(=O)NS(=O)(=O)C2CC2)CCN(C(=O)c2cc(F)cc(F)c2)C1 (stereo not given)	.	.	4	.	0
COc1ccc(Nc2oc(-c3ccc(Cl)cc3)nc2C#N)cc1	3	85*	-26	4	-1
COc1ccc(CNCc2ccco2)cc1OCc1ccccc1	3	18	-4	-4	1
CSc1ccc(CN2CCC2(C)C(=O)NCc2cccc(C(F)(F)F)c2)cc1 (stereo not given)	.	.	-8	.	-1
Nc1[nH]c2cc([N+](=O)[O-])ccc2c1-c1ccccn1	-1	.	-10	-1	2
COc1ccccc1C(=O)Nc1nc(-c2ccc3c(c2)OCCO3)cs1	-5	13	64*	-1	4
CC(=O)Nc1ccc(C(=O)N2CCCCC2c2cc(C(=O)N3CCOCC3)no2)cc1 (stereo not given)	.	.	9	.	-2
COc1ccc(C(=O)N2CCC(C)(C(=O)O)C2)cc1OC (stereo not given)	.	.	0	.	6
CCOCC(=O)Nc1nc2ccc(C)cc2s1	-1	-64	-17	-3	4
O=C(N/N=C/c1ccc(OCc2ccc(F)cc2)cc1)c1ccccc1	3	-15	-1	0	0
COc1cccc(C(=O)Nc2ccc(-c3nc4ccccc4o3)c(O)c2)c1	3	21	2	1	1
COc1cc(/C=C2\SC(=S)N(c3cccnc3)C2=O)ccc1O	1	90*	1	-1	0
O=C1COc2ccc(N3C(=O)C=CC3=O)cc2N1	-1	95*	.	-5	.
N#CC1=C(N)Oc2c(ccc3cccnc23)C1c1cccnc1 (stereo not given)	2	-5	83*	0	-2
